The values that follow come from publication PMC6127800 (Molecular Pharmaceutics, 2018).

What is called tissue uptake is the share of the injected amount in each gram of the tissue.

The nature of data set [1]: Ex vivo biodistribution of [68Ga]WL12 in hPD-L1 and CHO tumor model. The settings on record: female, NSG, mouse, iv, 25 uCi, total radioactivity. Also noted: species or system mice. An outline of the steps: (§1)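 Female NSG mice, 6–8 weeks old, carried s.c. CHO cells stably expressing human PD-L1 and parental CHO cells (10 × 10^6, opposite upper flanks), used at 200−500 mm3. Radiotracer was given i.v. at 25 μCi, with tissues taken at 15, 60 and 120 min (n = 3). Blocking (n = 2) used 50 μg unlabeled peptide s.c. 60 min pre-tracer. %ID/g was decay-corrected against triplicate 68Ga standards; tumor-to-blood and tumor-to-muscle ratios were derived.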

The subject of the next data set is hPD-L1 and CHO tumors. The description is as above. Also on record: species or system mice. As to conditions: 120 min. An outline of the steps:
as §1

Data set [2] is classed as in vivo, mice. The settings on record: female, NSG, mouse, iv, 25 uCi, total radioactivity.
The test system of data set [3] is MDAMB231 and SUM149 tumors. The format is in vivo, mice. As to conditions: 60 min; 50 μg WL12 s.c. 60 min before tracer, n = 2.

Where two headings read alike, the source gives them in different places. Where only a bound is given, the exact number is not on record here.

Regarding `CCCC[C@H]1C(=O)N(C)[C@@H](CCCC)C(=O)N[C@@H](CCCNC(=O)CCC(C(=O)O)N2CCN(CC(=O)O)CCN(CC(=O)O)CCN(CC(=O)O)CC2)C(=O)N[C@H](C(=O)NCC(N)=O)CSCC(=O)N[C@@H](Cc2ccc(O)cc2)C(=O)N(C)[C@@H](C)C(=O)N[C@@H](CC(N)=O)C(=O)N2CCC[C@H]2C(=O)N[C@@H](Cc2c[nH]cn2)C(=O)N[C@@H](CC(C)C)C(=O)N2C[C@H](O)C[C@H]2C(=O)N[C@@H](Cc2c[nH]c3ccccc23)C(=O)N[C@@H](CO)C(=O)N[C@@H](Cc2cn(C)c3ccccc23)C(=O)N1C` (stereo partly shown) [[^68Ga]WL12, metal not drawn], the tissue uptake at 1 h in data set [1] (CHO tumor) came out at 1.33 ± 0.21 %ID/g; in data set [1] (blood), 3.3 ± 0.4 %ID/g; in data set [1] (hPD-L1 tumor), 11.6 ± 3.18 %ID/g; in data set [1] (kidney), 64.7 ± 12.1 %ID/g; in data set [1] (liver) it was 15.1 ± 7.6 %ID/g; in data set [2] (MDAMB231 tumor) it was 4.97 ± 0.8 %ID/g. The tissue uptake at 1 h in data set [2] (SUM149 tumor) turned out to be 1.9 ± 0.1 %ID/g; in data set [2] (kidney) it was 65.6 ± 3.6 %ID/g; in data set [2] (liver), 11.4 ± 0.7 %ID/g. In addition, the tissue uptake at 2 h in data set [1] (blood) came to 0.6 ± 0.01 %ID/g; in data set [1] (hPD-L1 tumor), 9.89 ± 1.72 %ID/g; in data set [1] (kidney), 27.7 ± 4.09 %ID/g; in data set [1] (liver), 2.7 ± 0.2 %ID/g. Further, the results for the tissue to tissue ratio at 2 h in data set [1] (hPD-L1 tumor / blood) and in data set [1] (hPD-L1 tumor / muscle) were 16 ± 3.4 and 100 ± 61.2, respectively. Also, the tissue to tissue ratio at 1 h in data set [1] (hPD-L1 tumor / muscle) was determined as 59.8 ± 16.5. The tissue uptake at 0.25 h in data set [1] (hPD-L1 tumor) was 19.4 ± 3.3 %ID/g. Moreover, in the data set on hPD-L1 and CHO tumors, the hPD-L1/CHO tumor ratio came out at 19.7 ± 2.7. For the same compound, the “reduction in MDAMB231 tumor uptake with blocking dose of WL12” value in data set [3] was > 50%.
